One series concerns Hepatocyte. The series can be described thus: Drug uptake in sandwich cultured Sprague-Dawley rat hepatocytes by LC-MS/MS analysis. In kind it is ADME, cell-based. The essentials:
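Hepatocytes came from male Sprague-Dawley rats by two-step collagenase perfusion (viability >90%). They were seeded at 5 × 10^5 cells/well on collagen, overlaid with Matrigel 0.25 mg/mL on day 2, and cultured 72 h. Cells were preincubated 10 min at 37°C in HBSS or Ca2+/Mg2+-free HBSS with 1 mmol/L EGTA. Substrate (0.5 or 1 μmol/L) was incubated 15 min. Cells were then rinsed ice-cold, lysed in Triton X-100, and analyzed by LC-MS/MS, normalized to BCA protein. n = 3.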

Series [1] is described as follows: Drug uptake in iv dosed Sprague-Dawley rat liver after 5 hrs by LC-MS/MS analysis. The note with it: read-out: Drug uptake. Format: ADME, organism-based. The procedure, abridged:
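Rats (9 weeks old) were anesthetized with isoflurane, and the femoral vein and common bile duct were cannulated; animals were held in Bollman cages. Compound (1 mg/mL in saline, or in saline:dimethylacetamide 1:1) was infused IV at 0.2 mL/h to reach steady-state plasma levels. Livers were taken 5 h after infusion start, extracted with acetonitrile containing internal standard, and analyzed by LC-MS/MS. n = 5.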

The nature of series [2]: Total clearance in rat. In kind it is ADME, organism-based. The note with it: in vivo.
A short description of series [3]: Biliary excretion in rat. In kind it is ADME. The settings on record: bile, read-out: Drug excretion.
Series [4] can be described thus: In vivo apparent biliary clearance in iv dosed Sprague-Dawley rat by LC-MS/MS analysis. Format: ADME, organism-based, Bile.
Series [5] is described as follows: Unbound fraction in Sprague-Dawley rat plasma at 100 uM by equilibrium dialysis method. On the technique in general: In equilibrium dialysis only unbound substance equilibrates across the membrane.
A short description of series [6]: In vivo intrinsic biliary clearance in iv dosed Sprague-Dawley rat by LC-MS/MS analysis. Format: ADME, organism-based, Bile.
The nature of series [7]: Biliary excretion in Eisai hyperbilirubinemic mutant rat at 20 mg/kg, iv administered as single dose by HPLC analysis. Format: ADME, organism-based. The settings on record: bile, read-out: Drug excretion. Set-up: dose 20 mg/kg, route intravenous.
Series [8] is described as follows: Total clearance in Eisai hyperbilirubinemic mutant rat at 20 mg/kg, iv administered as single dose by HPLC analysis. Format: ADME, organism-based. On the set-up: dose 20 mg/kg, route intravenous. The note with it: in vivo.

As for `CCN1CCN(C(=O)N[C@@H](C(=O)N[C@@H]2C(=O)N3C(C(=O)O)=C(CSc4nnnn4C)CS[C@H]23)c2ccc(O)cc2)C(=O)C1=O` [CEFOPERAZONE], the Drug uptake in the series on Hepatocyte amounted to 2.6 µmol/L. Also, the concentration at 5 h in [1] was found to be 2.5 µM.

On to `CC[C@@]1(O)C(=O)OCc2c1cc1n(c2=O)Cc2cc3c(CN(C)C)c(O)ccc3nc2-1` [TOPOTECAN], for which, in series [2], the clearance was 40.1 mL/min/kg. For the same molecule, in [3], the dose excreted came out at 13.2%. Besides, the “CL(app)” value in series [4] was 5.3 mL/min/kg. This molecule yielded a fraction unbound at 100 µM in series [5] of 0.747. The same molecule showed a CL in series [6] of 0.458 mL/min/kg. In the series on Hepatocyte, this molecule yielded a Drug uptake of 3.3 µmol/L. Moreover, the concentration at 5 h in series [1] is 6.9 µM.

In the case of `CC[C@H](C)C(=O)O[C@H]1C[C@H](O)C=C2C=C[C@H](C)[C@H](CC[C@@H](O)C[C@@H](O)CC(=O)O)[C@H]21` [PRAVASTATIN], the “CL(app)” value in series [4] is 27.4 mL/min/kg. The fraction unbound at 100 µM in series [5] was 0.705. The same molecule displayed a CL in [6] of 6.723 mL/min/kg. Also, the Drug uptake in the series on Hepatocyte amounted to 1.9 µmol/L. Further, the concentration at 5 h in [1] worked out at 1.9 µM.

Regarding `CCCCC(=O)N(Cc1ccc(-c2ccccc2-c2nnn[nH]2)cc1)[C@H](C(=O)O)C(C)C`, the “CL(app)” value in series [4] turned out to be 3.5 mL/min/kg. The molecule also registered a fraction unbound at 100 µM in series [5] of 0.003. In addition, the CL in series [6] amounted to 1.18 mL/min/kg. Moreover, the Drug uptake in the series with Hepatocyte was 17.5 µmol/L. Also, the concentration at 5 h in series [1] worked out at 17.4 µM.

As to `CCCc1nc(C(C)(C)O)c(C(=O)O)n1Cc1ccc(-c2ccccc2-c2nnn[nH]2)cc1` [OLMESARTAN], the “CL(app)” value in series [4] is 2.8 mL/min/kg. Moreover, the fraction unbound at 100 µM in series [5] is 0.01. Further, in series [6], the CL was 1.11 mL/min/kg. For the same molecule, the Drug uptake with Hepatocyte was determined as 26 µmol/L. Also, the concentration at 5 h in series [1] worked out at 19.1 µM.

For `Cc1cc(O)c(C(=O)N[C@@H](C(=O)N[C@@H]2C(=O)N3C(C(=O)O)=C(CSc4nnnn4C)CS[C@H]23)c2ccc(O)cc2)cn1` [CEFPIRAMIDE], in series [7], the dose excreted stood at 57.8%. Also, the “CL(app)” value in series [4] was determined as 4.72 mL/min/kg. Moreover, the fraction unbound at 100 µM in series [5] was determined as 0.158. The same molecule had a CL in [6] of 3.357 mL/min/kg. The molecule further yielded a Drug uptake in the series on Hepatocyte of 1 µmol/L. Besides, the concentration at 5 h in series [1] was 2.6 µM. This molecule also showed a clearance in series [8] of 8.15 mL/min/kg.

Turning to `CC(C)c1nc(N(C)S(C)(=O)=O)nc(-c2ccc(F)cc2)c1/C=C/[C@@H](O)C[C@@H](O)CC(=O)O` [ROSUVASTATIN], in series [4], the “CL(app)” value worked out at 24.17 mL/min/kg. For the same molecule, the fraction unbound at 100 µM in [5] was 0.035. The CL in series [6] was 2.505 mL/min/kg. For the same molecule, the Drug uptake in the series with Hepatocyte turned out to be 11.8 µmol/L. Moreover, in series [1], the concentration at 5 h was found to be 7.1 µM.

On to `CO[C@@]1(NC(=O)CSCC#N)C(=O)N2C(C(=O)O)=C(CSc3nnnn3C)CS[C@@H]21` [CEFMETAZOLE], for which, in [4], the “CL(app)” value was 6.22 mL/min/kg. The same molecule returned a fraction unbound at 100 µM in [5] of 0.738. This molecule also yielded a CL in [6] of 3.57 mL/min/kg. The molecule further showed a Drug uptake in the series on Hepatocyte of 11.4 µmol/L. In addition, in series [1], the concentration at 5 h came out at 5.1 µM.

The term clearance denotes a measure of how efficiently the substance is removed, as volume per time. In general, fraction unbound refers to the share of the substance not bound to proteins or other matrix. Read a low fraction unbound as little free substance.

The values above are taken from ChEMBL document CHEMBL3525999, “In vivo biliary clearance should be predicted by intrinsic biliary clearance in sandwich-cultured hepatocytes” (Drug Metab Dispos, 2012).
